Assays:
[1] = Mean residence time (infinity) in ICR mouse at 5 mg/kg, po via gavage by LC-MS/MS analysis; assay type: ADME, organism-based; design: dose 5 mg/kg, route oral; details: in vivo
Outline: (§1)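 Male ICR mice (5–6 weeks, 20–25 g), single doses of 1, 5 or 15 mg/kg in 10% DMSO/PEG300, given iv by tail vein, ip, or orally by gavage. Three to four mice per time point, euthanized under isoflurane, blood drawn from posterior vena cava. Plasma protein precipitated with acetonitrile containing internal standard, then LC-MS/MS (MRM m/z 388.2→192). Noncompartmental analysis of mean concentration-time data, AUCinf by trapezoidal rule with extrapolation, CL = dose/AUCinf, Cmax read from the curve. F = (AUCnon-iv × dose iv)/(AUCiv × dose non-iv). n = 3 per dose group.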

[2] = Cmax in ICR mouse at 15 mg/kg, po via gavage by LC-MS/MS analysis; assay type: ADME, organism-based; design: dose 15 mg/kg, route oral; details: in vivo; outline: as §1
[3] = Volume of distribution at steady state in ICR mouse at 1 mg/kg, iv by LC-MS/MS analysis; assay type: ADME, organism-based; design: dose 1 mg/kg, route intravenous; details: in vivo, read-out: Vdss
Outline: (§2)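 Tail-vein injection in male ICR mice (5–6 weeks), vehicle 10% DMSO in PEG300. Serial terminal sampling of 3–4 mice per time point, with posterior vena cava blood. Plasma was acetonitrile-precipitated and measured by LC-MS/MS. Noncompartmental analysis of mean data: t1/2 = ln2/λz, CL = dose/AUC_inf, Vd_ss = CL × MRT_inf; n = 3/dose group.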

[4] = Drug metabolism in mouse liver microsomes assessed as (3-(1H-indol-2-yl)phenyl)(3,4,5-trimethoxyphenyl)methanol formation at 0.5 uM after 2 hrs by LC-MS/MS analysis in presence of 3 mM NADPH; assay type: ADME
Outline: (§3)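 Pooled liver microsomes (1 mg/ml protein) incubated with 0.5 µM substrate and 3 mM NADPH in 65 mM potassium phosphate, pH 7.4, 1% methanol, at 37°C for 2 h. Stopped with ice-cold acetonitrile containing internal standard, centrifuged. Supernatant analysed by LC-MS/MS on a C18 column, 15-min gradient, with product ion scans for metabolite identification.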

[5] = Terminal half life in ICR mouse at 15 mg/kg, po via gavage by LC-MS/MS analysis; assay type: ADME, organism-based; design: dose 15 mg/kg, route oral; details: in vivo, read-out: beta t1/2 (converted)
Outline: (§4)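 Male ICR mice (20–25 g) given the compound intraperitoneally or by gavage in 10% DMSO/PEG300. Three to four mice were sacrificed per time point and plasma collected from the vena cava. Plasma was precipitated with acetonitrile containing internal standard and analysed by LC-MS/MS. Noncompartmental analysis of mean concentration-time data: terminal t1/2 = ln2/λz; Tmax by inspection; n = 3/dose group.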

[6] = system: Liver microsome; assay: Drug metabolism in rat liver microsomes assessed as (3-(1H-indol-2-yl)phenyl)(3,4,5-trimethoxyphenyl)methanol formation at 0.5 uM after 2 hrs by LC-MS/MS analysis in presence of 3 mM NADPH; assay type: ADME; outline: as §3
[7] = Terminal half life in ICR mouse at 15 mg/kg, ip by LC-MS/MS analysis; assay type: ADME, organism-based; design: dose 15 mg/kg, route intraperitoneal; details: in vivo, read-out: beta t1/2 (converted); outline: as §4
[8] = Bioavailability in ICR mouse at 5 mg/kg, ip by LC-MS/MS analysis; assay type: ADME, organism-based; details: in vivo; outline: as §1
[9] = AUC (infinity) in ICR mouse at 5 mg/kg, ip by LC-MS/MS analysis; assay type: ADME, organism-based; design: time infinity, dose 5 mg/kg, route intraperitoneal; details: plasma; outline: as §1
[10] = Bioavailability in ICR mouse at 1 mg/kg, ip by LC-MS/MS analysis; assay type: ADME, organism-based; details: in vivo; outline: as §1
[11] = Terminal half life in ICR mouse at 1 mg/kg, po via gavage by LC-MS/MS analysis; assay type: ADME, organism-based; design: dose 1 mg/kg, route oral; details: in vivo, read-out: beta t1/2 (converted); outline: as §4
[12] = Metabolic stability in dog liver microsomes assessed as half life during phase 1 at 0.5 uM by LC-MS/MS analysis in presence of 3 mM NADPH and absence of UDPGA; assay type: ADME, Canis lupus familiaris; details: read-out: alphat1/2
Outline: (§5)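 Pooled liver microsomes (1 mg/ml) incubated with 0.5 µM substrate and 3 mM NADPH in 65 mM potassium phosphate, pH 7.4, 1% methanol, at 37°C. The phase I+II set also had 5 mM UDPGA, 5 mM D-saccharolactone, 50 µg/ml alamethicin and 3 mM MgCl2. Stopped at 10–90 min with cold acetonitrile plus internal standard. Parent remaining by LC-MS/MS relative to time 0. t1/2 from a two-parameter single exponential decay fit; n = 2–3.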

[13] = Tmax in ICR mouse at 1 mg/kg, ip by LC-MS/MS analysis; assay type: ADME, organism-based; design: dose 1 mg/kg, route intraperitoneal; details: in vivo; outline: as §4
[14] = Metabolic stability in dog liver microsomes assessed as half life during phase 1 and 2 at 0.5 uM by LC-MS/MS analysis in presence of 3 mM NADPH and […] UDPGA; assay type: ADME, Canis lupus familiaris; details: read-out: alphat1/2
[15] = Cmax in ICR mouse at 1 mg/kg, ip by LC-MS/MS analysis; assay type: ADME, organism-based; design: dose 1 mg/kg, route intraperitoneal; details: in vivo; outline: as §1
[16] = Terminal half life in ICR mouse at 5 mg/kg, po via gavage by LC-MS/MS analysis; assay type: ADME, organism-based; design: dose 5 mg/kg, route oral; details: in vivo, read-out: beta t1/2 (converted); outline: as §4
[17] = Mean residence time (infinity) in ICR mouse at 5 mg/kg, iv by LC-MS/MS analysis; assay type: ADME, organism-based; design: dose 5 mg/kg, route intravenous; details: in vivo; outline: as §1
[18] = Cmax in ICR mouse at 15 mg/kg, iv by LC-MS/MS analysis; assay type: ADME, organism-based; design: dose 15 mg/kg, route intravenous; details: in vivo; outline: as §1
[19] = Terminal half life in ICR mouse at 5 mg/kg, ip by LC-MS/MS analysis; assay type: ADME, organism-based; design: dose 5 mg/kg, route intraperitoneal; details: in vivo, read-out: beta t1/2 (converted); outline: as §4
[20] = Metabolic stability in human liver microsomes assessed as half life during phase 1 at 0.5 uM by LC-MS/MS analysis in presence of 3 mM NADPH and absence of UDPGA; assay type: ADME; details: read-out: alphat1/2; outline: as §5
[21] = Tmax in ICR mouse at 5 mg/kg, po by LC-MS/MS analysis; assay type: ADME, organism-based; design: dose 5 mg/kg, route oral; details: in vivo
Outline: (§6)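 Male ICR mice (5–6 weeks, 20–25 g) dosed by gavage in 10% DMSO in PEG300. Three to four mice per time point were euthanized under isoflurane and blood taken from the posterior vena cava. Plasma was acetonitrile-precipitated and analysed by LC-MS/MS (MRM m/z 388.2→192). Tmax read by visual inspection. F = (AUC_oral × dose_iv)/(AUC_iv × dose_oral), with AUC_inf by trapezoidal rule; n = 3/dose group.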

[22] = Drug metabolism in monkey liver microsomes assessed as (3-(1H-indol-2-yl)phenyl)(3,4,5-trimethoxyphenyl)methanol formation at 0.5 uM after 2 hrs by LC-MS/MS analysis in presence of 3 mM NADPH; assay type: ADME, Macaca mulatta; details: rhesus monkey; outline: as §3
[23] = Oral bioavailability in ICR mouse at 1 mg/kg via gavage after 30 mins by LC-MS/MS analysis; assay type: ADME, organism-based; details: in vivo; outline: as §6
[24] = Cmax in ICR mouse at 5 mg/kg, po via gavage by LC-MS/MS analysis; assay type: ADME, organism-based; design: dose 5 mg/kg, route oral; details: in vivo; outline: as §1
[25] = Cmax in ICR mouse at 1 mg/kg, iv by LC-MS/MS analysis; assay type: ADME, organism-based; design: dose 1 mg/kg, route intravenous; details: in vivo; outline: as §1
[26] = Terminal half life in ICR mouse at 15 mg/kg, iv by LC-MS/MS analysis; assay type: ADME, organism-based; design: dose 15 mg/kg, route intravenous; details: in vivo, read-out: beta t1/2 (converted); outline: as §2
[27] = Mean residence time (infinity) in ICR mouse at 15 mg/kg, iv by LC-MS/MS analysis; assay type: ADME, organism-based; design: dose 15 mg/kg, route intravenous; details: in vivo; outline: as §1
[28] = Mean residence time (infinity) in ICR mouse at 1 mg/kg, iv by LC-MS/MS analysis; assay type: ADME, organism-based; design: dose 1 mg/kg, route intravenous; details: in vivo; outline: as §1
[29] = Mean residence time (infinity) in ICR mouse at 15 mg/kg, ip by LC-MS/MS analysis; assay type: ADME, organism-based; design: dose 15 mg/kg, route intraperitoneal; details: in vivo; outline: as §1

COc1cc(C(=O)c2cccc(-c3cc4ccccc4[nH]3)c2)cc(OC)c1OC
MRT inf [1]: 8.9 h
Cmax [2]: 260 ng/mL
Vd [3]: 5.3 L/kg
Drug metabolism [4]: metabolite_detected
half-life [5]: 474 min
Drug metabolism [6]: metabolite_detected
half-life [7]: 498 min
bioavailability [8]: 95%
AUC(0-inf) [9]: 3750 ng·h/mL
bioavailability [10]: 65%
half-life [11]: 522 min
half-life at 0.5 µM [12]: 29 min
Tmax [13]: 5 min
half-life at 0.5 µM [14]: 33 min
Cmax [15]: 250 ng/mL
half-life [16]: 462 min
MRT inf [17]: 3.3 h
Cmax [18]: 7530 ng/mL
half-life [19]: 294 min
half-life at 0.5 µM [20]: 24 min
Tmax [21]: 30 min
Drug metabolism [22]: metabolite_detected
bioavailability [23]: 24%
Cmax [24]: 100 ng/mL
Cmax [25]: 550 ng/mL
half-life [26]: 534 min
MRT inf [27]: 8.8 h
MRT inf [28]: 3 h
MRT inf [29]: 7 h
